Measured values: ChEMBL document CHEMBL1145295, “Synthesis and biological evaluation of 5-arylamino-6-chloro-1H-indazole-4,7-diones as inhibitors of protein kinase B/Akt” (Bioorg Med Chem Lett, 2006)
pIC50: −log10 of the molar value. The source made the active and inactive calls. The rule behind the calls is not given here.

Assays:
[1] = tested on: HepG2; assay: Cytotoxicity against human HepG2 cells by MTT assay; type: functional, cell-based
Procedure, shortened: (§1)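 MTT colorimetric cytotoxicity assay following NCI protocols. Cells grown in DMEM with 10% heat-inactivated FBS at 37 °C, 5% CO₂.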

[2] = Cytotoxicity against human KATO3 cells by MTT assay; type: functional, cell-based; procedure, shortened: as §1
[3] = target: RAC-alpha serine/threonine-protein kinase (Homo sapiens, UniProt P31749); assay: Inhibition of Akt1 activity assessed as decrease in GSK3 phosphorylation; type: functional
Chain of RAC-alpha serine/threonine-protein kinase (P31749 whole entry, the tested form may be a part): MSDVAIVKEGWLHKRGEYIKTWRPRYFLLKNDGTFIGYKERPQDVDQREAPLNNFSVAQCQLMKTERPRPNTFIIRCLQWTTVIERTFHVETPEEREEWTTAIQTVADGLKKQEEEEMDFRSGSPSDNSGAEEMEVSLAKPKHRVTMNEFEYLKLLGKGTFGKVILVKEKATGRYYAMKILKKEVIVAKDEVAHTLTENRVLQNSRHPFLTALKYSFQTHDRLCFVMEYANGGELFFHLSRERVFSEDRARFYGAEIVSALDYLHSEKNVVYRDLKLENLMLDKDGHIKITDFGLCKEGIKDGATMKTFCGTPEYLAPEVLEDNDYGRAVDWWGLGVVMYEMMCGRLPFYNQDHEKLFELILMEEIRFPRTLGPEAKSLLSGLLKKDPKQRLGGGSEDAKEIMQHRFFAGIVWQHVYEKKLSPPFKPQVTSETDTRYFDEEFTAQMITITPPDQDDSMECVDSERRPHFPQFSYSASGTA
Procedure, shortened: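 Akt1 enzyme (10 U/µL) preincubated 10 min at 37 °C with compound in DMSO in HEPES 20 mM, NaCl 14.3 mM, EDTA 1 mM, DTT 2 mM. Then 3 µL of 2 mM ATP and GSK3 fusion protein added, 30 min at 37 °C. Stopped at 70 °C for 5 min. Phospho-GSK3 detected by SDS-PAGE/Western or dot blot with anti-phospho (Ser21/9) antibody, ECL and densitometry.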

[4] = tested on: PC-3; assay: Inhibition of Akt1 phosphorylation in PC3 cells at 10 uM upto 5 hrs; type: functional, cell-based; settings: Homo sapiens
Procedure, shortened: (§2)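 PC-3 cells (2×10⁶) cultured one day in DMEM/10% FBS, then exposed to 10 µM compound for up to 5 h. Lysates (70 µg) resolved on 12% gel. Western blot with anti-phospho-GSK3α/β (Ser21/9), anti-phospho-Akt (Ser473), anti-Akt and anti-GSK3β antibodies, ECL and densitometry. Values are relative to DMSO treatment.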

[5] = target: T1, Serine/threonine-protein kinase AKT (Homo sapiens) (UniProt P31751+Q9Y243+P31749); assay: Inhibition of GSK3-alpha phosphorylation in PC3 cells at 10 uM upto 5 hrs; type: functional, cell-based; settings: PC-3, TDE = time-dependent effect; procedure, shortened: as §2
T1 sequence (P31749 whole entry, looked up): as the sequence (P31749 whole entry, the tested form may be a part) above
T1 sequence (P31751 whole entry, looked up): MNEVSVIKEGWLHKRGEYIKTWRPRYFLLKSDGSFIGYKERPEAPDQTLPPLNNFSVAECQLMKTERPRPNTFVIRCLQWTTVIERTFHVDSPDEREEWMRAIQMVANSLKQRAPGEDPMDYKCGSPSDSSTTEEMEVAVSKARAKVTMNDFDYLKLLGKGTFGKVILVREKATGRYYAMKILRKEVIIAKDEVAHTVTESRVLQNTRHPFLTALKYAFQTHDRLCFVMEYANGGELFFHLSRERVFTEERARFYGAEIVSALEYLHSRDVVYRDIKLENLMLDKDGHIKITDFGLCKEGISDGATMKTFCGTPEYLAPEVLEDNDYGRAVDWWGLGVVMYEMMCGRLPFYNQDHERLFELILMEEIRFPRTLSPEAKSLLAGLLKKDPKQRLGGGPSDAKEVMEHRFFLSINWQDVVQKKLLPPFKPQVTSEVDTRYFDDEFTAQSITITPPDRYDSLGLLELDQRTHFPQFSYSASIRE
T1 sequence (Q9Y243 whole entry, looked up): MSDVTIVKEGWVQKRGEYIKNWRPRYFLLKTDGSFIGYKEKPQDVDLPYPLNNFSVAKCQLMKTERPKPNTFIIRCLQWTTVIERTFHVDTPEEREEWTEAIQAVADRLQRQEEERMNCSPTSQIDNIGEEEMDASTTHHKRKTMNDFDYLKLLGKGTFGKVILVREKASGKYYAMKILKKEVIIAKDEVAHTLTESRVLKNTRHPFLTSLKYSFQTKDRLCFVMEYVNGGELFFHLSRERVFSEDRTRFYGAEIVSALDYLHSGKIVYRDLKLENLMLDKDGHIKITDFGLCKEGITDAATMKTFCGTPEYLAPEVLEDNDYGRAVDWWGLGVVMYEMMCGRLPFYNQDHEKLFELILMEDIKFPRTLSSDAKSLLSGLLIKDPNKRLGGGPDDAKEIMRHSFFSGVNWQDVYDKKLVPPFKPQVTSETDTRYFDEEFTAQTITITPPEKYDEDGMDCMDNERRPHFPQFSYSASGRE

[6] = target: T1, Serine/threonine-protein kinase AKT (Homo sapiens); assay: Inhibition of GSK3-beta phosphorylation in PC3 cells at 10 uM upto 5 hrs; type: functional, cell-based; settings: PC-3, TDE = time-dependent effect; procedure, shortened: as §2
[7] = tested on: PC-3; assay: Cytotoxicity against human PC3 cells by MTT assay; type: functional, cell-based; procedure, shortened: as §1
[8] = tested on: PC-3; assay: Antitumor activity against human PC3 cell xenografted in nude mouse at 5 mg/kg/day after 16 days; type: functional
Procedure, shortened: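 Male nude mice, 4 weeks old, inoculated sc in the flank with PC-3 cells (10⁶ cells/site). At 200 mm³ tumors, randomized into groups (n = 6). Dosed iv daily for 16 days in cremophor vehicle (ethanol 7%, cremophor 7%, water). Tumors measured twice weekly by caliper, volume = length·width²/2. Inhibition is relative to vehicle at day 16.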

| pIC50 [3] | inhibition [5] | inhibition [6] | Compound | pIC50 [1] | pIC50 [2] | Activity [4] | pIC50 [7] | Activity [8] |
| --- | --- | --- | --- | --- | --- | --- | --- | --- |
| < 4.30 |  |  | O=C1C(Nc2ccc(F)cc2)=C(Cl)C(=O)c2[nH]ncc21 | 4.43 | 4.21 |  |  |  |
| 5.31 |  |  | CCOc1ccc(NC2=C(Cl)C(=O)c3[nH]ncc3C2=O)cc1 | 4.95 | 5.01 |  |  |  |
| 4.86 |  |  | O=C1C(Nc2cccc(Br)c2)=C(Cl)C(=O)c2[nH]ncc21 | 5.21 | 5.05 |  |  |  |
| 4.80 |  |  | O=C1C(Nc2ccccc2F)=C(Cl)C(=O)c2[nH]ncc21 | 4.80 | 4.69 |  |  |  |
| 4.93 | tde | tde | O=C1C(Nc2cccc(F)c2)=C(Cl)C(=O)c2[nH]ncc21 | 5.05 | 5.41 | Active | 5.20 |  |

The remaining lines, values behind:

| Compound | pIC50 [3] | inhibition [5] | inhibition [6] | pIC50 [1] | pIC50 [2] | Activity [4] | pIC50 [7] | Activity [8] |
| --- | --- | --- | --- | --- | --- | --- | --- | --- |
| O=C1C(Nc2cc(F)cc(F)c2)=C(Cl)C(=O)c2[nH]ncc21 | < 4.30 |  |  | 4.42 | 4.12 |  |  |  |
| Nc1ccc(N)c2[nH]ncc12 | < 4.30 |  |  | < 4.00 | < 4.00 |  |  |  |
| Cc1cc(C)cc(SC2=C(Cl)C(=O)c3[nH]ncc3C2=O)c1 | < 4.30 |  |  | < 4.00 | < 4.00 |  |  |  |
| O=C1C(Nc2ccc(F)cc2F)=C(Cl)C(=O)c2[nH]ncc21 | 4.80 |  |  | 5.70 | 5.00 |  |  |  |
| O=C1C(Sc2ccc(Cl)c(Cl)c2)=C(Cl)C(=O)c2[nH]ncc21 | 4.91 |  |  | 4.05 | < 4.00 |  |  |  |
| O=C1C(Nc2ccc(C(F)(F)F)cc2)=C(Cl)C(=O)c2[nH]ncc21 | 4.91 | tde | tde | 5.04 | 4.86 | Active | 4.86 | 27.1% |
